# Source: PubChem BioAssay
# Compounds with a hit are over-represented: about 9.4% of the library has one in this group of screens.
# Mdm2-MdmX inh = inhibitors of human Mdm2-MdmX association, primary screen, cell-based, luminescence, split luciferase, SaOS-2, uHTS; Protein Mdm4 (Homo sapiens) + E3 ubiquitin-protein ligase Mdm2 (Homo sapiens), …; SaOS-2 split-luciferase Mdm2/MdmX complementation; inhibition, % at 8 µM; 3% of 330,000 active; AID 485346, 2010;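 active = inhibition of at least 50% at 8 µM in the primary screen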
# Target sequence (O15151 whole entry, looked up): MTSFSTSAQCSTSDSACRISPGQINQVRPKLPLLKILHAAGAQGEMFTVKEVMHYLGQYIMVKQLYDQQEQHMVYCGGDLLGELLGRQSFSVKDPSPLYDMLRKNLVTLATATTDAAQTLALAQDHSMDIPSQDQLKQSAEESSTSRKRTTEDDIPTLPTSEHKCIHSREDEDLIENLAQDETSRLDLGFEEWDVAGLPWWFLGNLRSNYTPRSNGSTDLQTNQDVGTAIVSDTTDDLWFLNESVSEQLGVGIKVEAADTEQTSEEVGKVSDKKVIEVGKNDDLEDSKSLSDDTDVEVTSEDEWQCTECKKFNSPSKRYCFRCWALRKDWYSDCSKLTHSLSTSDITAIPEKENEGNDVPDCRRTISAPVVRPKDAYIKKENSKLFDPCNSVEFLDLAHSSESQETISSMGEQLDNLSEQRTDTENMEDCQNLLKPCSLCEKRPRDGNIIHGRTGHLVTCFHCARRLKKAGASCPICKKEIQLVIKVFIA
# Target sequence (Q00987 whole entry, looked up): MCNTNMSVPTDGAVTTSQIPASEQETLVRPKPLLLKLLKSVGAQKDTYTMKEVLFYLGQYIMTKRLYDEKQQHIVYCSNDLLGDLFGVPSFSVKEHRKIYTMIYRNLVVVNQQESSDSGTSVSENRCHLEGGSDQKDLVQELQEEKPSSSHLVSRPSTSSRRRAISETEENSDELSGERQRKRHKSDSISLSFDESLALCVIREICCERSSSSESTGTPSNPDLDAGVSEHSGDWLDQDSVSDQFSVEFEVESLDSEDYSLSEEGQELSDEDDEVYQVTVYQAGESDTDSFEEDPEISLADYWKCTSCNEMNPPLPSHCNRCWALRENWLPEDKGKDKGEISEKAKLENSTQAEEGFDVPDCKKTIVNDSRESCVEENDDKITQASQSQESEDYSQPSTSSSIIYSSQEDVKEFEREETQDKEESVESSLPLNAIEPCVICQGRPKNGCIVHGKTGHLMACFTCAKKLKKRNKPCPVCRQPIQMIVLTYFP
# T cruzi inh = inhibitors of intracellular T. cruzi growth, primary screen, luminescence, NIH3T3 host cells; inhibition, % (concentration not given with the values); 1.4% of 300,000 active; T. cruzi beta-gal in NIH3T3, 90 h;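 active = mean inhibition across valid replicates above about 55%, limit read from the data; inconclusive = mean below that limit but half or more replicates reach it; inactive = mean below it, under half of replicates reach it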;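 also: signal also drops with host cell toxicity which is not excluded here; higher percent means less beta-gal luminescence so fewer parasites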
#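 Assay system: NIH/3T3 fibroblasts plus reporter T. cruzi. Amount: NIH/3T3 cells, 5,000 per well. Buffer or medium: DMEM, 2% fetal bovine serum. Doses: compound pinned at 50 nL/well, DMSO. Schedule: ≥90 h infection period, 3 h prior cell attachment. Signal: luminescent β-galactosidase signal after 60 min lysis. Read-out: parasite load inhibition, %.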
# Beta apoptosis = inhibitors of cytokine-induced beta cell apoptosis, primary screen, luminescence | INS-1E cytokine-induced death, ATP luminescence, 48 h; percent of positive-control rescue, neutral wells zero | protection from apoptosis, % (test concentration not listed) | 0.8% of 300,000 active;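 active = Every replicate reaches about 75%, or at least half do and their mean reaches it too, limit read from the data; inconclusive = At least half of replicates reach the limit but their mean does not; inactive = Under half of replicates reach the limit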;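 also: higher means more ATP so stronger rescue from cytokine killing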
# CSC inhib = cancer stem cell viability inhibitors, primary screen, luminescence | cancer stem cell-like cells viability | inhibition, % at 7.5 µM | AID 2717, 2010 | 1.1% of 300,000 active; in the data active = inhibition above about 75%; inconclusive = no clear call, values can overlap the other calls; tested in HMLE shEcad cells
# SKKanGAS inh = S. pyogenes SKKanGAS growth inhibitors in kanamycin, primary screen, streptokinase expression inhibitor project, SKKanGAS strain, BacTiter-Glo luminescence; 1.3% of 300,000 active; AID 1662, 2009; inhibition, % at 7.5 µM; 6 h;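 active = mean replicate score, as percent of positive control median, at least 50; inconclusive = mean below 50 but one replicate at or above 50; inactive = mean and every replicate below 50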;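 also: strain carries kanamycin resistance gene driven by streptokinase promoter and grows in 40 µg/ml kanamycin; loss of luminescence reflects streptokinase promoter inhibition or plain growth inhibition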
# Lmaj promast = Leishmania major promastigote growth inhibition, primary screen; 9% of 200,000 active; Leishmania major promastigotes, resazurin fluorescence viability; inhibition, % at 10 µM; in the data active = inhibition above about 50%;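 also: promastigotes grown with compound for 44 hours at 28 °C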
# Mdm2 MdmX conf = Mdm2-MdmX complex disruptors, retested hits, confirmation, luminescence, single concentration | inhibition, % at 8 µM | AID 489028, 2010 | shares compounds with Mdm2-MdmX inh | Mdm2-MdmX binding, luminescent assay | 55% of 10,000 active; in the data active = inhibition above about 40%
# Full FLuc ctr = full-length luciferase signal inhibition, confirmation, counter-screen for Mdm2/MdmX interaction inhibitor project, cell-based, single concentration, SaOS-2; inhibition, % at 8 µM; SaOS-2 full-length luciferase counterscreen, luminescence; 77% of 6,200 active; shares compounds with Mdm2-MdmX inh;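 active = mean inhibition at 8 µM reaching about 37%, which flags the compound as non-specific, limit read from the data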;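 also: p53-null SaOS-2 cells with luciferase driven by a doxycycline-inducible promoter; compound on cells about two nights before reading with doxycycline added after day one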
# Hits are given with their value; i = inactive; ? = inconclusive; nt = no result shown.
SMILES,Mdm2-MdmX inh,T cruzi inh,Beta apoptosis,CSC inhib,SKKanGAS inh,Lmaj promast,Mdm2 MdmX conf,Full FLuc ctr
Cc1cccc(CSCc2ccc(C(=O)NC3CCCC3)o2)c1,i,i,i,i,i,i,nt,nt
O=C(Nc1ccc(N2CCOCC2)cc1)Nc1ccc2nc(-c3ccco3)c(-c3ccco3)nc2c1,61.3,i,i,nt,i,i,40.9,60.6
CC(=O)NC(c1ccc(C)cc1)c1cc([N+](=O)[O-])c2cccnc2c1O (stereo not given),68,55,i,104,?,i,68,i
CC(C)c1ccc(NC(=O)C2=NNC(=O)CC2)cc1,i,i,i,i,i,nt,nt,nt
Cc1cc2oc(C(=O)Nc3ccc(S(N)(=O)=O)cc3)c(C)c2cc1Cl,55,i,nt,i,i,i,48,58
Cc1sc2ncnc(N3CCC(C(=O)N(CC(C)C)c4nc5ccccc5s4)CC3)c2c1C,i,i,i,i,i,nt,nt,nt
Cn1c(SCC(=O)NCC2CCCO2)nc2c(c1=O)SCC2 (stereo not given),i,i,i,nt,i,nt,nt,nt
CCCc1nc2oc3c(NCCN(C)C)ncnc3c2c2c1CCCC2,56,i,i,i,i,101,60,38
CCCNC(=O)c1nnsc1S(=O)(=O)c1ccc(Cl)cc1,96,nt,nt,nt,nt,i,100,51
O=C(NCc1ccccc1)C1=C[C@@H](c2csc3ccccc23)C[C@@H](OCCCCO)O1,74,i,116,i,i,i,75,39
Cc1ncsc1CCOC(=O)C12CC3CC(CC(C3)C1)C2,i,i,i,i,i,i,nt,nt
Cc1cccc(C)c1N(CC(=O)NCc1ccco1)C(=O)CNS(=O)(=O)c1ccc(F)cc1,i,i,i,i,i,nt,nt,nt
C/C(=N\Nc1nc2ccccc2[nH]1)c1ccc([N+](=O)[O-])cc1,55.3,i,i,i,i,nt,i,nt
Nc1ncn([C@@H]2O[C@H](CO)[C@@H](O)[C@H]2O)c(=O)n1,52,i,i,i,i,nt,50,59
C[C@H](CO)N1C[C@H](C)[C@H](CN(C)Cc2ccccc2)Oc2ccc(NC(=O)Nc3ccc(F)cc3)cc2C1=O,65,nt,i,i,nt,nt,i,nt
COc1cccc(CN(C)S(=O)(=O)c2c(C)noc2C)c1OC,i,nt,nt,nt,nt,nt,nt,nt
Nc1c(Cl)c(Cl)nc(C(=O)OCC(=O)NCc2ccccc2)c1Cl,i,nt,i,i,nt,nt,nt,nt
CCOc1ccc(CCNC(=O)COC(=O)c2oc3ccccc3c2COC)cc1OCC,i,nt,i,i,nt,nt,nt,nt
CCOc1ccccc1C1CC(=O)Nc2cc3c(cc21)OCO3 (stereo not given),i,i,i,i,i,i,nt,nt
COc1ccc(C(=O)N[C@H]2CCCCNC2=O)cc1OC1CCN(C(C)C)CC1,i,i,i,i,i,nt,nt,nt
Cc1ccc(C(=O)Nc2cnc3ccccc3c2)cc1,81.7,i,i,i,i,i,i,nt
CCc1sc(NC(=O)CCC(=O)O)nc1-c1cc2ccccc2oc1=O,i,i,i,i,i,i,nt,nt
Cc1cccn2c(=O)c3cc(C(=O)NCc4ccco4)c(=N)n(C(C)C)c3nc12,i,i,nt,i,i,i,nt,nt
Cc1nc(-c2ccc([N+](=O)[O-])cc2)nc2[nH]ccc(=O)c12,i,i,i,i,i,nt,nt,nt
CCn1c(=O)cc(N2CCN(Cc3ccccc3)CC2)[nH]c1=O,i,i,i,i,i,nt,nt,nt
SMILES,Mdm2-MdmX inh,T cruzi inh,Beta apoptosis,CSC inhib,SKKanGAS inh,Lmaj promast,Mdm2 MdmX conf,Full FLuc ctr
C/C(=N\NC(=O)COc1ccccc1-c1ccccc1)c1ccccn1,86.2,71.1,80.6,i,83.3,100.3,72.1,51.0
c1ccc2c(c1)nc(NCc1ccc3c(c1)OCO3)n2CCN1CCOCC1,i,i,i,i,i,i,nt,nt
Cc1ccc(Sc2ccc(NC(=O)CCl)cc2)cc1C,81.3,i,i,i,i,100.0,i,nt
CC(C)c1ccc(OCC(O)CNC(C)c2ccccc2)cc1 (stereo not given),52,i,i,i,i,nt,i,nt
COC(=O)c1cc(=O)n(Cc2ccc3c(c2)OCO3)c(=Nc2ccc(F)cc2)s1,56.7,i,i,i,i,87.0,i,nt
NS(=O)(=O)c1ccc(N2N=C(c3ccccc3)CC2c2ccccc2Br)cc1 (stereo not given),52,nt,nt,nt,nt,nt,i,nt
Cc1n[nH]c(C)c1N=Nc1cc(Cl)ccc1Cl,52,i,i,i,i,i,i,39
O=C1C=C(c2ccc(F)nc2)CCC1,i,i,i,i,i,nt,nt,nt
COc1cc(/C=C2/CCCC(C(=O)C(F)(F)F)=C2O)ccc1O,i,i,i,i,i,nt,nt,nt
CCCCn1c(=N)n(CC(O)COc2ccc(C)cc2)c2ccccc21 (stereo not given),58,i,i,i,i,101,i,nt
Cc1csc(CN(C)C(=O)C2CCC(=O)N(CCN(C)C)C2)n1 (stereo not given),i,i,i,i,i,nt,nt,nt
O=C(Nc1ccc(F)c([N+](=O)[O-])c1)C(=O)c1c(O)[nH]c2ccccc12,i,i,i,i,i,i,nt,nt
COc1ccc(C(=O)c2ccc3oc(-c4ccc(OC)cc4)c(-c4ccc(O)cc4)c3c2)cc1,66,nt,i,104,nt,nt,i,nt
CCS(=O)(=O)C(C)(CCl)C(=O)Nc1ccc(C(=O)OC)cc1 (stereo not given),i,i,i,i,i,nt,nt,nt
CCOC(=O)C1=C(N)n2c(s/c(=C\c3cccnc3)c2=O)=C(C(=O)OC)C1c1cccnc1 (stereo not given),i,i,i,i,i,i,nt,nt
O=C(NC1CCCCCC1)C1CCC(CNS(=O)(=O)c2ccc(Br)s2)CC1 (stereo not given),51,i,i,i,i,i,i,nt
Cc1ccc(-c2nn3c(C)nnc3c3ccccc23)cc1S(=O)(=O)NC(C)(C)CO,71,i,nt,i,i,i,53,78
NNC(=O)c1nc(Cl)c(Cl)c(N)c1Cl,i,i,i,i,i,nt,nt,nt
